Source: ChEMBL document CHEMBL2150909, “Imidazo[1,2-a]pyridines: orally active positive allosteric modulators of the metabotropic glutamate 2 receptor” (J Med Chem, 2012)
Calls of active or inactive are those of the source. No cut-off for these calls is given here.

Legend:
[1] = molecular target: Metabotropic glutamate receptor 5 (Homo sapiens) (UniProt P41594); test: Agonist activity at human mGlu 5 expressed in HEK293 cells at 10 uM by Ca+2 assay; assay type: functional, cell-based
In short: (§1)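 Ca2+ assays on human mGlu1, mGlu3, mGlu5, mGlu7 or mGlu8 receptors, each expressed in HEK293 cells; compound tested at 10 μM for agonist and antagonist activity.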

[2] = molecular target: Metabotropic glutamate receptor 6 (Rattus norvegicus) (UniProt P35349); test: Antagonist activity at rat mGlu 6 expressed in CHO cells assessed as inhibition of [35S]GTPgammaS binding by liquid scintillation counting; assay type: functional, cell-based
In short: (§2)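 [35S]GTPγS functional assays on human mGlu4 or rat mGlu6 receptors expressed in L929 or CHO cells; agonist and antagonist modes tested at 10 μM.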

[3] = molecular target: Metabotropic glutamate receptor 8 (Homo sapiens) (UniProt O00222); test: Antagonist activity at human mGlu 8 expressed in HEK293 cells at 10 uM by Ca+2 assay; assay type: functional, cell-based; in short: as §1
Chain of Metabotropic glutamate receptor 8 (Homo sapiens) (O00222 whole entry): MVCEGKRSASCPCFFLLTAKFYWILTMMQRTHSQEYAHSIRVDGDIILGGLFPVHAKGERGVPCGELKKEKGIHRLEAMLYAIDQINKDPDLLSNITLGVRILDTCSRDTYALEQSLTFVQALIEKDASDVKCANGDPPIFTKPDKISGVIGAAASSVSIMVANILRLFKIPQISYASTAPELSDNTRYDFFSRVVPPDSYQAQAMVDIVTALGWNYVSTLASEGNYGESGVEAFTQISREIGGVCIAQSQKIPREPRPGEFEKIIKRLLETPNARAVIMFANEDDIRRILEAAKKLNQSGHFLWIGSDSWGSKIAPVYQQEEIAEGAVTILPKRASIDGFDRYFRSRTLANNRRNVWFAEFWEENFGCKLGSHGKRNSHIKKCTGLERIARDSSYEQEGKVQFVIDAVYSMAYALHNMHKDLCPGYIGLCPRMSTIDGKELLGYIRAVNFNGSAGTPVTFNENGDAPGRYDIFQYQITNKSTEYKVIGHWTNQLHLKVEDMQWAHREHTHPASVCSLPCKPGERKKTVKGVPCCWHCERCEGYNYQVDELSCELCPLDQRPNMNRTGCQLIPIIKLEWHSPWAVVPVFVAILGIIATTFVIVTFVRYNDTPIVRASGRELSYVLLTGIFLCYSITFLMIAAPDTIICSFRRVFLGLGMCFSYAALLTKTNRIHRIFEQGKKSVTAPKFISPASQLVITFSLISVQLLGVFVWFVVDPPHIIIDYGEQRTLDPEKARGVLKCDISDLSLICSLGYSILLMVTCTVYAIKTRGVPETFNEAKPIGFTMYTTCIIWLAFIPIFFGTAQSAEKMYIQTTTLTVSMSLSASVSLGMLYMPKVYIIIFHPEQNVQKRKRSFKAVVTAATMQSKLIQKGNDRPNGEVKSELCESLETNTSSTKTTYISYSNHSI

[4] = AUC (0 to infinity) in Sprague-Dawley rat at 10 mg/kg, po and 2.5 mg/kg, iv; assay type: ADME, organism-based; details: plasma
In short: (§3)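 Rat PK: compounds formulated in 20% HP-β-CD at pH 4 and given orally and intravenously. Values are geometric means of at least two runs ± SEM.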

[5] = molecular target: Metabotropic glutamate receptor 8 (Homo sapiens) (UniProt O00222); test: Agonist activity at human mGlu 8 expressed in HEK293 cells at 10 uM by Ca+2 assay; assay type: functional, cell-based; in short: as §1
[6] = molecular target: Metabotropic glutamate receptor 3 (Homo sapiens) (UniProt Q14832); test: Antagonist activity at human mGlu 3 expressed in HEK293 cells at 10 uM by Ca+2 assay; assay type: functional, cell-based; in short: as §1
[7] = Half life in Sprague-Dawley rat at 10 mg/kg, po and 2.5 mg/kg, iv; assay type: ADME, organism-based; details: in vivo; in short: as §3
[8] = Drug uptake in Sprague-Dawley rat brain at 10 mg/kg, sc after 1 hr; assay type: ADME, organism-based; design: dose 10 mg/kg, route subcutaneous; details: read-out: Drug uptake
In short: (§4)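 Brain exposure in male Sprague-Dawley rats after a 10 mg/kg subcutaneous dose, vehicle 20% HP-β-CD at pH 4. Brain level measured in ng/g alongside plasma in ng/mL; geometric mean of at least two runs ± SEM.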

[9] = Oral bioavailability in Sprague-Dawley rat at 10 mg/kg; assay type: ADME, organism-based; details: in vivo
In short: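 Male Sprague-Dawley rats given 10 mg/kg orally and/or 1.25 mg/kg intravenously; compound formulated in 20% HP-β-CD at pH 4. Cmax, tmax, AUC0−inf, t1/2, clearance and oral bioavailability F derived from plasma levels; geometric mean of at least two runs ± SEM.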

[10] = molecular target: Metabotropic glutamate receptor 5 (Homo sapiens) (UniProt P41594); test: Antagonist activity at human mGlu 5 expressed in HEK293 cells at 10 uM by Ca+2 assay; assay type: functional, cell-based; in short: as §1
[11] = Ratio of drug level in brain to plasma of Sprague-Dawley rat at 10 mg/kg, sc after 2 hrs; assay type: ADME, organism-based; design: dose 10 mg/kg, route subcutaneous; details: read-out: BPR
In short: (§5)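 Male Sprague−Dawley rats given 10 mg/kg subcutaneously, vehicle 20% HP-β-CD at pH 4. Plasma (ng/mL) and brain (ng/g) drug levels determined at the listed post-dose time; B/P ratio derived from them. Values are geometric means of at least two runs ± SEM.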

[12] = molecular target: T1, Metabotropic glutamate receptor 7 (Homo sapiens, UniProt Q14831); test: Antagonist activity at human mGlu 7 expressed in HEK293 cells at 10 uM by Ca+2 assay; assay type: functional, cell-based; in short: as §1
T1 sequence (Q14831 whole entry): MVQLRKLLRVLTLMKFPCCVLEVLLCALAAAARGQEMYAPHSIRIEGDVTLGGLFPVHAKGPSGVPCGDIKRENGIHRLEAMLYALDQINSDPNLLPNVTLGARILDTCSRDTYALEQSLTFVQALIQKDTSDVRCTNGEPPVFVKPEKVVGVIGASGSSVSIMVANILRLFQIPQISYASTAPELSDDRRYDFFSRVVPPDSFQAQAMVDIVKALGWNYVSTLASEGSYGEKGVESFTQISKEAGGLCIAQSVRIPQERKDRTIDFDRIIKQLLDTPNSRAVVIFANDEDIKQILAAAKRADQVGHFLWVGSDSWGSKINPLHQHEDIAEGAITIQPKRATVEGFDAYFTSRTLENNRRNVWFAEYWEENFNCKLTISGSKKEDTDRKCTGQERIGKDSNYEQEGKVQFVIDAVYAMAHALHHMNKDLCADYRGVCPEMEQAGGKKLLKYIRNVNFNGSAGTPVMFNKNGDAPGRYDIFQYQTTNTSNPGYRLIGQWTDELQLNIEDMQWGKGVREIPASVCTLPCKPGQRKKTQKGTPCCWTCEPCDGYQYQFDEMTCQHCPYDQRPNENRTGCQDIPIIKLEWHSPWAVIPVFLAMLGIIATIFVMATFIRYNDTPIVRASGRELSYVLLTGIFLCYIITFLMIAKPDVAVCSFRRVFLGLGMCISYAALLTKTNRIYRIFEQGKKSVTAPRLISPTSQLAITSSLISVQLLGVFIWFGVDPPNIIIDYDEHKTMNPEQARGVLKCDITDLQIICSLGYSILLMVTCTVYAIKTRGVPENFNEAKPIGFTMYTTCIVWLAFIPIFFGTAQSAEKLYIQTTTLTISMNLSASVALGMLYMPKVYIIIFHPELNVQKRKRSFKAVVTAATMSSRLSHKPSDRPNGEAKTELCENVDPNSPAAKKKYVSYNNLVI

[13] = Tmax in Sprague-Dawley rat at 10 mg/kg, po and 2.5 mg/kg, iv; assay type: ADME, organism-based; details: in vivo; in short: as §3
[14] = Ratio of drug level in brain to plasma of Sprague-Dawley rat at 10 mg/kg, sc after 4 hrs; assay type: ADME, organism-based; design: dose 10 mg/kg, route subcutaneous; details: brain and plasma, read-out: BPR; in short: as §5
[15] = molecular target: Metabotropic glutamate receptor 4 (Homo sapiens) (UniProt Q14833); test: Agonist activity at human mGlu 4 expressed in L929 cells assessed as [35S]GTPgammaS binding by liquid scintillation counting; assay type: functional, cell-based; in short: as §2
Chain of Metabotropic glutamate receptor 4 (Homo sapiens) (Q14833 whole entry): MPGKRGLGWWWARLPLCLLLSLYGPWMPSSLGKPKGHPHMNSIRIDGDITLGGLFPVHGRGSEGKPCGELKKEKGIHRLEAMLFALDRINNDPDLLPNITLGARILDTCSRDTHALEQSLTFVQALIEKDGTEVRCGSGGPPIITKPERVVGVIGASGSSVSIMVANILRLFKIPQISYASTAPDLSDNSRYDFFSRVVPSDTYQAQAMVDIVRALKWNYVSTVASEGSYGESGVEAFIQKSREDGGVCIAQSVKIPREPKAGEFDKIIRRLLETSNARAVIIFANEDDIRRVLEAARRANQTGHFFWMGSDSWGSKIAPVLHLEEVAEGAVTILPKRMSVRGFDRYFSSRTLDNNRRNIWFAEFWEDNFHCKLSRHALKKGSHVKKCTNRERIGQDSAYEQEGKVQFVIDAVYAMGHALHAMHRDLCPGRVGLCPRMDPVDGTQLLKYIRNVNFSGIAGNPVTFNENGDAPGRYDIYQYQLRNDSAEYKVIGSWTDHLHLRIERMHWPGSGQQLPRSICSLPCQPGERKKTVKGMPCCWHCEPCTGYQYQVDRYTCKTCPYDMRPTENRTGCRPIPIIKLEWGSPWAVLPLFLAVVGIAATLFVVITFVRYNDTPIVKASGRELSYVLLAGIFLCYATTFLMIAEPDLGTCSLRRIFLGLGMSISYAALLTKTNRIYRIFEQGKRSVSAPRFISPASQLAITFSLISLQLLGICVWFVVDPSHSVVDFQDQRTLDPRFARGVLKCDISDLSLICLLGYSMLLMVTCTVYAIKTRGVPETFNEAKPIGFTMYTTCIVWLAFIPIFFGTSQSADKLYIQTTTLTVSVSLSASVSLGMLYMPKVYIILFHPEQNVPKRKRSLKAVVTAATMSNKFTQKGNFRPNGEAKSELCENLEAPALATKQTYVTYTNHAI

[16] = molecular target: Metabotropic glutamate receptor 4 (Homo sapiens) (UniProt Q14833); test: Antagonist activity at human mGlu 4 expressed in L929 cells assessed inhibition of [35S]GTPgammaS binding by liquid scintillation counting; assay type: functional, cell-based; in short: as §2
[17] = Metabolic stability of human liver microsomes assessed as compound metabolized at 5 uM after 15 mins; assay type: ADME, Microsome; details: read-out: Drug metabolism
In short: (§6)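 Test compound at 5 μM incubated 15 min with rat or human liver microsomes; read-out is percent of compound metabolized.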

[18] = Metabolic stability of Sprague-Dawley rat liver microsomes assessed as compound metabolized at 5 uM after 15 mins; assay type: ADME, Microsome; details: read-out: Drug metabolism; in short: as §6
[19] = molecular target: Metabotropic glutamate receptor 3 (Homo sapiens) (UniProt Q14832); test: Agonist activity at human mGlu 3 expressed in HEK293 cells at 10 uM by Ca+2 assay; assay type: functional, cell-based; in short: as §1
[20] = molecular target: T1, Metabotropic glutamate receptor 7; test: Agonist activity at human mGlu 7 expressed in HEK293 cells by Ca+2 assay; assay type: functional, cell-based
[21] = molecular target: Metabotropic glutamate receptor 1 (Homo sapiens) (UniProt Q13255); test: Antagonist activity at human mGlu 1 expressed in HEK293 cells at 10 uM by Ca+2 assay; assay type: functional, cell-based; in short: as §1
Chain of Metabotropic glutamate receptor 1 (Homo sapiens) (Q13255 19-1194 limits assumed): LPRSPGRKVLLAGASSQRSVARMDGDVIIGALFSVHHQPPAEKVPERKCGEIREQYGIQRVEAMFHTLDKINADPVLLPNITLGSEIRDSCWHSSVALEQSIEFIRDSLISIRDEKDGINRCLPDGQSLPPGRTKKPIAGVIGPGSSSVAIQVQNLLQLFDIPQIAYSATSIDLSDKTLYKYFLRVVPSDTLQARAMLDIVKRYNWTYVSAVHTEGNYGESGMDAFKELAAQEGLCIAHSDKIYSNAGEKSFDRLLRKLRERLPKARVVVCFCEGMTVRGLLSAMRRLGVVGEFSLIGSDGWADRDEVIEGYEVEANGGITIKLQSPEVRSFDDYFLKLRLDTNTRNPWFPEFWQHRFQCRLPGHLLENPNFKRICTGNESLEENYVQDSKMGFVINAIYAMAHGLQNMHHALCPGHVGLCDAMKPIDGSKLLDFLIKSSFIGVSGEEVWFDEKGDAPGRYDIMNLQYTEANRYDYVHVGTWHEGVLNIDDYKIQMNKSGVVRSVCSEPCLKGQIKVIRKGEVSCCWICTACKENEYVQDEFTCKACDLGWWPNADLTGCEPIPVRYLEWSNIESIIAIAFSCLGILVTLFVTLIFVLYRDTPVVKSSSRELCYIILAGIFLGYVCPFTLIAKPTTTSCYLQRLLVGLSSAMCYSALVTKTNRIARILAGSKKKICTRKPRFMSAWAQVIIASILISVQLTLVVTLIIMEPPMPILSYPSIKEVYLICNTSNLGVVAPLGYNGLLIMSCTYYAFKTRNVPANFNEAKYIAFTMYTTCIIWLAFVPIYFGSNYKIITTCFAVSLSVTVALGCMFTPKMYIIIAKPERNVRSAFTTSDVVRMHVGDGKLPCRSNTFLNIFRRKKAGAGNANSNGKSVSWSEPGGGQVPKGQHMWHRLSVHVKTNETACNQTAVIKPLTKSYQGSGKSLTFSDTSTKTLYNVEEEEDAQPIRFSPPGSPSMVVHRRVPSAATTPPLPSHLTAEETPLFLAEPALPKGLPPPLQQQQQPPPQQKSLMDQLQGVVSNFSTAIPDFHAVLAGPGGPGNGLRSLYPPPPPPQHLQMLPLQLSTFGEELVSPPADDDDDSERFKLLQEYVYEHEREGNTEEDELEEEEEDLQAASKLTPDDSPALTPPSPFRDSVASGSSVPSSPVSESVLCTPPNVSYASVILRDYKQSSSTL

[22] = molecular target: T2, Metabotropic glutamate receptor 2 (Homo sapiens, UniProt Q14416); test: Agonist activity at human mGlu 2 expressed in CHO cells assessed as [35S]GTPgammaS binding by liquid scintillation analysis; assay type: functional, cell-based
In short: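 Membranes from butyrate-stimulated (5 mM, 24 h) CHO cells expressing human mGlu2. Preincubated 30 min at 30 °C in HEPES pH 7.4 with NaCl, MgCl2, 50 μM GDP and saponin; modulator 0.3 nM–50 μM, no added glutamate. [35S]GTPγS 0.1 nM final, 30 min at 30 °C, filtered, scintillation counted. Nonspecific binding defined with cold GTP; 11 concentrations in duplicate, ≥3 curves.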

[23] = Cmax in Sprague-Dawley rat at 10 mg/kg, po and 2.5 mg/kg, iv; assay type: ADME, organism-based; details: in vivo; in short: as §3
[24] = Drug uptake in Sprague-Dawley rat brain at 10 mg/kg, sc after 2 hrs; assay type: ADME, organism-based; design: dose 10 mg/kg, route subcutaneous; details: read-out: Drug uptake; in short: as §4
[25] = molecular target: Metabotropic glutamate receptor 1 (Homo sapiens) (UniProt Q13255); test: Agonist activity at human mGlu 1 expressed in HEK293 cells at 10 uM by Ca+2 assay; assay type: functional, cell-based; in short: as §1
[26] = Plasma concentration in Sprague-Dawley rat at 10 mg/kg, sc after 4 hrs; assay type: ADME, organism-based; design: dose 10 mg/kg, route subcutaneous; in short: as §5
[27] = Clearance in Sprague-Dawley rat at 10 mg/kg, po and 2.5 mg/kg, iv; assay type: ADME, organism-based; details: in vivo
[28] = molecular target: T2, Metabotropic glutamate receptor 2; test: Agonist activity at human mGlu 2 expressed in CHO cells by PAM assay relative to glutamate; assay type: functional, cell-based
In short: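 The assay measured [35S]GTPγS binding to membranes from CHO cells expressing human mGluR2. Cells were butyrate-stimulated (5 mM, 24 h) before membranes were prepared. Membranes were preincubated for 30 min at 30 °C in HEPES pH 7.4 buffer (NaCl, MgCl2, 50 μM GDP) with compound (0.3 nM–50 μM, 11 concentrations) plus EC25 glutamate. [35S]GTPγS (0.1 nM final) was then added for 30 min at 30 °C. Bound label was collected by filtration and counted. Runs were done at least in triplicate with duplicate points, and a four-parameter logistic fit gave the values.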

[29] = molecular target: Metabotropic glutamate receptor 6 (Rattus norvegicus) (UniProt P35349); test: Agonist activity at rat mGlu 6 expressed in CHO cells assessed as [35S]GTPgammaS binding by liquid scintillation counting; assay type: functional, cell-based; in short: as §2
[30] = Plasma concentration in Sprague-Dawley rat at 10 mg/kg, sc after 1 hr; assay type: ADME, organism-based; design: dose 10 mg/kg, route subcutaneous; in short: as §5
[31] = Ratio of drug level in brain to plasma of Sprague-Dawley rat at 10 mg/kg, sc after 1 hr; assay type: ADME, organism-based; design: dose 10 mg/kg, route subcutaneous; details: read-out: BPR; in short: as §5
[32] = Plasma concentration in Sprague-Dawley rat at 10 mg/kg, sc after 2 hrs; assay type: ADME, organism-based; design: dose 10 mg/kg, route subcutaneous; in short: as §5
[33] = Drug uptake in Sprague-Dawley rat brain at 10 mg/kg, sc after 4 hrs; assay type: ADME, organism-based; design: dose 10 mg/kg, route subcutaneous; details: read-out: Drug uptake; in short: as §4

Chain of Metabotropic glutamate receptor 5 (Homo sapiens) (P41594 21-1212 limits assumed): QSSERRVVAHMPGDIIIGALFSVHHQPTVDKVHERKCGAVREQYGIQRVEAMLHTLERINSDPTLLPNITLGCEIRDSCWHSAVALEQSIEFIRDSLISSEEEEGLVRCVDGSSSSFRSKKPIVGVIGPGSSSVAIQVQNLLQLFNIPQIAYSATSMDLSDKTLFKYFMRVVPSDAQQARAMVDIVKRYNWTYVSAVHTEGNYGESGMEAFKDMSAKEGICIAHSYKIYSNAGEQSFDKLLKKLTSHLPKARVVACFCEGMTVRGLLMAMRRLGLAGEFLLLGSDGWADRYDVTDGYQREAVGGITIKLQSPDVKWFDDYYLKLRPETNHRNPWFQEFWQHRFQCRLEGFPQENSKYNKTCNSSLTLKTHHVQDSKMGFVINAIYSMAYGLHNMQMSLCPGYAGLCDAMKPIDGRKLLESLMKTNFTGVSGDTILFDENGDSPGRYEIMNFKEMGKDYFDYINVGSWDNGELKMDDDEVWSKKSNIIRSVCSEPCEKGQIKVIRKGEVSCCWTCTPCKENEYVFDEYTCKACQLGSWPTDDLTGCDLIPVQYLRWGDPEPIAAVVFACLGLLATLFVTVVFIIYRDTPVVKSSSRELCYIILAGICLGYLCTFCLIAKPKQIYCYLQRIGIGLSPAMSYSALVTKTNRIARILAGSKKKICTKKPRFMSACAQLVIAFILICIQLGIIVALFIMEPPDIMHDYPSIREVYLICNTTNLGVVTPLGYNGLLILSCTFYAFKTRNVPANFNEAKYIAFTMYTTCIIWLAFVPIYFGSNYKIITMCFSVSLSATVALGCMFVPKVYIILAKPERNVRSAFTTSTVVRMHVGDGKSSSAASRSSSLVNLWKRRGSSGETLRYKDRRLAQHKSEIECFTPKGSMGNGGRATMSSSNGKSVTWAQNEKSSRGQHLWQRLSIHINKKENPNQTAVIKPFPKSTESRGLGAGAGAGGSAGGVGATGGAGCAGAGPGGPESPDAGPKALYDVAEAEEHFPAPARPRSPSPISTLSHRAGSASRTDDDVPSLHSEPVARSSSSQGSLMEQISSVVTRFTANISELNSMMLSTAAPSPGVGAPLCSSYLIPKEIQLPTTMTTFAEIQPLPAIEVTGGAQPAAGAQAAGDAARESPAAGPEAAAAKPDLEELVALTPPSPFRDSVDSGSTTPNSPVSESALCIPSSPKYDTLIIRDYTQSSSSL

O[C@H]1CC[C@H](n2ccc3cc(-c4ccn5c(CC(F)(F)F)cnc5c4Cl)ccc32)CC1
Activity [1]: inactive
Activity [2]: inactive
Activity [3]: inactive
AUC(0-inf) [4]: 10600 ng·h/mL
Activity [5]: inactive
Activity [6]: inactive
half-life [7]: 4.3 h
concentration at 1 h [8]: 932 ng/g
bioavailability [9]: 100%
Activity [10]: inactive
Kp at 2 h [11]: 0.3
Activity [12]: inactive
Tmax [13]: 3.3 h
Kp at 4 h [14]: 0.4
Activity [15]: inactive
Activity [16]: inactive
metabolised at 0.25 h, 5 µM [17]: 14%
metabolised at 0.25 h, 5 µM [18]: 8%
Activity [19]: inactive
EC50 [20]: 5200 nM
Activity [21]: inactive
EC50 [22]: 160 nM
Cmax [23]: 1140 ng/mL
concentration at 2 h [24]: 1040 ng/g
Activity [25]: inactive
concentration at 4 h [26]: 1950 ng/mL
clearance [27]: 15 mL/min/kg
Emax [28]: 244%
Activity [29]: inactive
concentration at 1 h [30]: 3810 ng/mL
Kp at 1 h [31]: 0.2
concentration at 2 h [32]: 3730 ng/mL
concentration at 4 h [33]: 843 ng/g
